STAT3 act – activators of IL-6 induced STAT3 signaling | activation (% of control), % at 5.6 µM | AID 871 | hit rate 0.91% among 190,000 | U3A cells, IL-6 STAT3-luciferase reporter, luminescence; 100% = signal with IL-6 EC80 alone;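 active means activation above the screen-wide mean of compound activation plus 3 SD, cut at about 130% in these data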;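 further: 0% = background luminescence of wells with medium and substrate only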
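Material: STAT1-lacking human U3A cells, STAT3 luciferase reporter | Benchmarks: IL-6-only wells as 100% reference | Probe or stimulus: IL-6 (33 ng/mL) | Timing: Compound 1 h, then IL-6 6 h at 37 °C | Detection: Luminescence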
STAT3 blocker – reduces IL-6 driven STAT3 reporter signal; U3A cells, IL-6 STAT3-luciferase reporter, luminescence; host cell line lacks STAT1; inhibition, % at 5.5 µM; hit rate 0.89% among 190,000; AID 862;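 active means inhibition above the mean inhibition across all screened compounds plus 3 SD, cut at about 44% in these data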;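 further: 0% = DMSO only wells and 100% = 100 µM nifuroxazide control wells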
NF-kB expr up – compounds increasing NF-kB expression in human neuronal cells. hit rate 1.6% among 190,000. NF-kB reporter expression; active compounds read high. AID 1239. fold change at 12.5 µM; in the data active means fold change above about 3.3
APP 5'UTR act – APP 5'UTR luciferase reporter activation | SH-SY5Y APP 5'UTR luciferase reporter, luminescence; zero percent = DMSO vehicle wells | activation, % at 2 µM | hit rate 1% among 190,000 | AID 1276;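 active means activation above a set limit, based on mean plus 3 SD of controls, cut at about 140% in these data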
STAT1 inh – STAT1 signaling inhibition | NIH 3T3 STAT1-luciferase reporter, IFN-gamma, luminescence | inhibition, % at 5.5 µM | hit rate 0.35% among 200,000 | AID 920;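 active means inhibition above a set limit, the mean inhibition across all tested compounds plus 3 SD, cut at about 34% in these data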;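 further: 0% = IFN-gamma with DMSO and 100% = IFN-gamma with 300 µM nifuroxazide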
STAT1 activator – increases IFN-gamma driven STAT1 reporter signal; AID 932; hit rate 2.6% among 200,000; activation (% of control), % at 5.5 µM; NIH 3T3 STAT1-luciferase reporter, luminescence; 100% = IFN-gamma alone, no compound;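 active means activation above the screen-wide mean activation plus 3 SD, cut at about 130% in these data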;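 further: raw ratio to IFN-gamma control signal so 100% means no change and 0% no light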
STAT1 act conf – confirmation of STAT1 signaling activators | shares compounds with STAT1 activator | NIH 3T3 STAT1-luciferase reporter, IFN-gamma potentiation, luminescence; 100% = IFN-gamma EC80 alone, no compound | AID 1262 | hit rate 97% among 1,200 | activation (% of control), % at 5.7 µM;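 active means activation above a set limit carried over from the earlier primary STAT1 screen, cut at about 140% in these data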;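 further: simple ratio to median IFN-gamma plus DMSO wells so 0% means no light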
NFkB act – NF-kappaB activation in STAT1 activator counter-screen. AID 1306. hit rate 43% among 1,200. activation (% of control), % at 5.7 µM. shares compounds with STAT1 activator. HEK293T NF-kB luciferase reporter, TNF-alpha stimulated, luminescence; 100% = TNF-alpha with vehicle only;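 active means activation above the mean of solvent-only control wells plus 3 SD, set per campaign, cut at about 130% in these data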;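 further: TNF-alpha given at a submaximal dose yielding about 80% of full reporter signal; values are well signal over median control so 100% means no change and 0% no light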
STAT3 act 2 – counter-screen for STAT1 activators: human STAT3 activation | shares compounds with STAT1 activator | U3A cells STAT3-luciferase reporter, IL-6, luminescence; cells lack STAT1; 100 = IL-6 alone, no compound effect | hit rate 46% among 1,200 | activation (% of control), % at 5.7 µM | AID 1316;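 active means activation above the solvent-only control well mean plus 3 SD, set per plate batch, cut at about 110% in these data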;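 further: 0% = no luminescence and 100% = median IL-6 plus DMSO wells; higher means more STAT3 reporter activation so hits are non-selective activators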
Active calls of the source: *; . = no result given. A selection: hits, their analogues and other compounds. The true share with any hit is near 4.9%.

SMILES | STAT3 act | STAT3 blocker | NF-kB expr up | APP 5'UTR act | STAT1 inh | STAT1 activator | STAT1 act conf | NFkB act | STAT3 act 2
CC(=O)NC(Cc1cccc(C)c1)C(=O)NC1CCN(C(=O)c2ccc([N+](=O)[O-])cc2)CC1 (centres undefined) | 102 | -1 | 1.3 | 9 | 0 | 100 | . | . | .
Cc1cccnc1NC(=O)c1cc2ccccc2oc1=O | 97 | 4 | 4.2* | 176* | -59 | 156* | 191* | 117 | 117*
Cc1ccc(NC2=C/C(=N/S(=O)(=O)c3cccs3)c3ccccc3C2=O)cc1C | 106 | 2 | 0.9 | 40 | 2 | 98 | . | . | .
Cc1cccc(C(=O)N[C@H](C(=O)Nc2nc3ccc(S(C)(=O)=O)cc3s2)C(C)C)c1 | 90 | 16 | 1.1 | 6 | -2 | 98 | . | . | .
c1ccc2cc(OCc3nc4ccccc4[nH]3)ccc2c1 | 79 | 28 | 5.1* | 184* | -67 | 163* | 200* | 130 | 101
CCCCCCCn1c(C)nnc1-c1cnn(C)c1N | 94 | 13 | 1.2 | 47 | 0 | 99 | . | . | .
O=[N+]([O-])c1cc(S(=O)(=O)N2CCCCC2)ccc1NCCCN1CCOCC1 | 98 | 7 | 1.2 | 15 | 12 | 91 | . | . | .
COc1ccc(-c2cn3cc(Cl)ccc3n2)cc1OC | 132 | -32 | 2 | 65 | -30 | 127 | . | . | .
Cc1cc(N)n(-c2ccccc2)n1 | 100 | 2 | 1.2 | 2 | -2 | 102 | . | . | .
O=S(=O)(Nc1nc2ccccc2nc1Nc1ccc2c(c1)OCO2)c1ccc(F)cc1 | 100 | -1 | 0.92 | -13 | -6 | 106 | . | . | .
CCN(c1ccccc1)S(=O)(=O)c1cc(C(=O)OC(C)C(=O)Nc2ccc3c(c2)OCCO3)ccc1C (centres undefined) | 99 | 9 | 1.2 | 17 | 5 | 94 | . | . | .
CCOc1ccc(N(C(=O)CNC(=O)c2cccs2)C(C(=O)NCC2CCCO2)c2ccc(OC)c(OC)c2)cc1 (centres undefined) | 109 | -3 | 1.4 | -15 | 2 | 98 | . | . | .
CCCCc1ccc(NC(=S)NCc2ccc(OC)cc2)cc1 | 92 | 16 | 1.1 | 24 | -5 | 103 | . | . | .
Cc1ccc(/C=C(\C#N)C(=O)Nc2ccccn2)o1 | 103 | 2 | 4.3* | 100 | -100 | 187* | 205* | 138* | 111*
c1ccc(Nc2nc(-c3ccccn3)cs2)cc1 | 108 | -10 | 7.5* | 205* | -63 | 158* | 226* | 150* | 126*
c1ccn2c(c1)nc1c2nc2ccccn21 | 96 | 11 | 2 | 22 | -27 | 126 | . | . | .
O=C(NCCc1ccccc1)C(=S)N1CCCCC1 | 91 | 13 | 1.2 | -2 | -9 | 106 | . | . | .
O=C(O)C1Cc2[nH]cnc2C(c2cccc([N+](=O)[O-])c2)N1 (centres undefined) | 106 | -1 | 1.2 | 4 | -7 | 106 | . | . | .
Cc1ccc2cc(CCNC(=O)c3cccs3)c(=O)[nH]c2c1C | 103 | -3 | 4* | 126 | -71 | 165* | 187* | 135* | 110
COc1ncccc1-c1nnn(-c2ccc(C)cc2)n1 | . | . | 3.7* | 98 | -54 | 152* | 205* | 141* | 117*
N/C(=N\OC(=O)c1ccc2c(c1)OCO2)c1cccc(Br)c1 | 105 | -1 | 1.5 | 79 | -71 | 162* | 178* | 129 | 111*
COc1ccc(NC(=O)c2nc3ccccc3s2)cc1 | 67 | 42 | 7.5* | 208* | -69 | 161* | 232* | 96 | 99
Cc1ccc(C)c(OCCOCCN2CCOCC2)c1 | 101 | 3 | 1.2 | 4 | -6 | 106 | . | . | .
O=C(O)c1cc2c(ccc3ccccc32)o1 | 106 | 3 | 1.3 | 11 | -7 | 107 | . | . | .
CC(C)Cn1c(-c2csc3c2CCCC3)n[nH]c1=S | 93 | 10 | 1 | 15 | 3 | 97 | . | . | .
SMILES | STAT3 act | STAT3 blocker | NF-kB expr up | APP 5'UTR act | STAT1 inh | STAT1 activator | STAT1 act conf | NFkB act | STAT3 act 2
O=C(NCc1cccnc1)c1ccccc1CCc1ccccc1 | 99 | 4 | 1.3 | -5 | 4 | 94 | . | . | .
Cc1ccc(C=Nc2ccc(N(C)C)cc2)o1 | 99 | 6 | 0.85 | 153* | -70 | 164* | 149* | 132 | 113*
O=C(NCCSc1ccccc1)c1ccc(Br)cc1 | 98 | 3 | 10* | 180* | -64 | 157* | 205* | 116 | 111*
Cc1cc(/C=C2/NC(=O)N(c3ccccc3)C2=O)c(C)n1-c1cccnc1 | 112 | -10 | 1.2 | 86 | -58 | 151* | 192* | 132 | 119*
COc1cccc(-c2noc(-c3ccoc3C)n2)c1 | 84 | 27 | 2.9 | 109 | -67 | 160* | 192* | 134* | 111*
Cc1ccc(OC(=O)CCC(=O)N2CCc3ccccc32)cc1 | 131 | -31 | 1.2 | 1 | 7 | 94 | . | . | .
COc1ccc(-c2csc(Nc3ccccc3)n2)cc1 | 99 | 1 | 5.4* | 195* | -85 | 180* | 232* | 152* | 110
O=C(Nc1ccc(-c2nc3ncccc3o2)cc1)c1ccco1 | 83 | 23 | 2.7 | 92 | -66 | 160* | 173* | 126 | 102
CCCN(CCC)c1ncnc2c1cnn2-c1ccc(OC)cc1 | 78 | 25 | 2.1 | 137* | -67 | 162* | 249* | 145* | 105
O=C(Nc1ccccc1)OC1CC2CC1C1CCCC21 (centres undefined) | 109 | -6 | 2.9 | 121 | -71 | 162* | 175* | 134* | 111*
Fc1cccc2sc(Nc3nc4cc5c(cc4s3)OCO5)nc12 | 115 | -18 | 3.5* | 139* | -84 | 175* | 213* | 141* | 125*
O=C(NC(=S)Nc1ncccn1)c1ccc(Cl)cc1Cl | 111 | -10 | 2.2 | 36 | -80 | 174* | 218* | 131 | 110
N#C/C(=N\Nc1ccc(S(=O)(=O)N2CCCCCC2)cc1)C(N)=S | 83 | 24 | 1 | 10 | 15 | 86 | . | . | .
Cc1nnc(SCc2nnc(-c3ccccc3Br)o2)n1-c1ccccc1 | 106 | -4 | 0.98 | 8 | 5 | 95 | . | . | .
CCCC(=O)Nc1ccc2oc(-c3ccc(OC)c(Br)c3)nc2c1 | 99 | 6 | 1.5 | 49 | -11 | 108 | . | . | .
CC(C)Oc1cccc(C(=O)Nc2ccc(Br)cc2F)c1 | 76 | 31 | 6.1* | 139* | -69 | 162* | 209* | 119 | 91
